Laboratory results from ChEMBL document CHEMBL1155746, “Isolation of new protein phosphatase inhibitors from two cyanobacteria species, Planktothrix spp” (J Nat Prod, 2001).
Calls of active or inactive are those of the source. No cut-off for these calls is given here. *1 amine or outer side, *2 acyl side, *3 side chain or, on linkers, in order; H or OH if unused. Where a SMILES comes first, the peptide text is derived from it. Bridges are numbered along the chain shown (N, C = ends). [ ]: non-standard residue; d: D form. hTyr = N[C@@H](CCc1ccc(O)cc1)C(=O)O; aIle = CC[C@@H](C)[C@H](N)C(=O)O; NMeA = CN[C@@H](C)C(=O)O; CO = O=C([*:1])[*:2]

Experiments:
[1] = Inhibition of PTP-S2 expressed in Escherichia coli JM109 at 100 ug/mL
[2] = species: Oryctolagus cuniculus; test: Inhibition of rabbit skeletal muscle PP1 at 100 ug/mL by liquid scintillation counter
Summary of the method: (§1)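 Enzyme at 0.05 unit/50 µL was incubated with 32P-labelled myelin basic protein, which had been phosphorylated using cAMP-dependent kinase catalytic subunit and γ-[32P]ATP. Reactions ran at 30 °C for 10 min in duplicate and were stopped with 20% trichloroacetic acid on ice. Released 32Pi in the supernatant was counted by liquid scintillation. The control received MeOH.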

[3] = target: T1, M-phase inducer phosphatase 2 (Homo sapiens) (UniProt P30305); test: Inhibition of human dual specificity protein phosphatase Cdc25B expressed in Escherichia coli BL21 (DE3) at 100 ug/mL
T1 sequence (whole entry): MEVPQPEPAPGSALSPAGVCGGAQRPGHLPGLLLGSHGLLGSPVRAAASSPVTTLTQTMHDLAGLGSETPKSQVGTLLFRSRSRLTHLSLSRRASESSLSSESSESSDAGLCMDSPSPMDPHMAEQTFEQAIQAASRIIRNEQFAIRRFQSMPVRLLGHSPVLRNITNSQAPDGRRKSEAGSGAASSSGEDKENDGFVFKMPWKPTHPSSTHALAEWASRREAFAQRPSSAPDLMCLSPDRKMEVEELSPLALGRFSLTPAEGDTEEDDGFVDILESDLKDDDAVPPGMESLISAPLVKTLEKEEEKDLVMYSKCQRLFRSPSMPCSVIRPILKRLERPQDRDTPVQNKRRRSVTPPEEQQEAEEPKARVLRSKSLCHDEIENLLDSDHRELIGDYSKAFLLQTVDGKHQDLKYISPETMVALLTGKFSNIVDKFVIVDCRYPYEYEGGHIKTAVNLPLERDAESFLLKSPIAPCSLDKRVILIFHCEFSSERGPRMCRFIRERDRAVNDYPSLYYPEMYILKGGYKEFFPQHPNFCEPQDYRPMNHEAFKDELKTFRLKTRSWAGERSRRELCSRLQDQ
Summary of the method: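 The catalytic subunit was expressed from pET21b and purified. Substrate was 200 µM 3-O-methylfluorescein phosphate in 100 mM Tris-HCl, 40 mM NaCl, 1 mM dithiothreitol, 20% glycerol, pH 8.2, at 37 °C for 20 min. Reactions were stopped with 6 M guanidine-HCl/1 M MES, pH 5.5, and the absorbance increase at 477 nm was read. The control received MeOH.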

[4] = species: Homo sapiens; test: Inhibition of human red blood cells PP2A at 100 ug/mL by liquid scintillation counter; summary of the method: as §1
[5] = target: Dual specificity protein phosphatase 3 (Homo sapiens) (UniProt P51452); test: Inhibition of human dual specificity protein phosphatase VHR expressed in Escherichia coli JM109 at 100 ug/mL
Dual specificity protein phosphatase 3 (Homo sapiens), sequence (P51452 whole entry, looked up): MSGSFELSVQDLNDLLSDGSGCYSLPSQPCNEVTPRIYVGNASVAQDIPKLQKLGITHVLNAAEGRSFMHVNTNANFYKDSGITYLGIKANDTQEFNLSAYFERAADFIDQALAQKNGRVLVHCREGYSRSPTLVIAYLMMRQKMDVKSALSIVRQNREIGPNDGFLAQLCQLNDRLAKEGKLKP

[6] = Inhibition of human red blood cell PP2A; summary of the method: as §1
[7] = Inhibition of rabbit skeletal muscle PP1; set-up: species or system Oryctolagus cuniculus; summary of the method: as §1

Row | SMILES | Activity [1] | inhibition [2] | Activity [3] | inhibition [4] | Activity [5] | IC50 [6] | IC50 [7]
1 | CC[C@H](C)[C@@H]1NC(=O)[C@H](NC(=O)N[C@@H](CCCNC(=N)N)C(=O)O)CCCCNC(=O)[C@H](Cc2ccccc2)NC(=O)[C@H](C)N(C)C(=O)[C@H](CCc2ccc(O)cc2)NC1=O ({Arg-CO}-[dK]I[hTyr][NMeA]F; lactam 1-C) | inactive | 38.1% | inactive | 41.5% | inactive | – | –
2 | CSCC[C@@H]1NC(=O)[C@H](NC(=O)N[C@@H](CCCNC(=N)N)C(=O)O)CCCCNC(=O)[C@H](Cc2ccccc2)NC(=O)[C@H](C)N(C)C(=O)[C@H](CCc2ccc(O)cc2)NC1=O ({Arg-CO}-[dK]M[hTyr][NMeA]F; lactam 1-C) | inactive | 43.3% | inactive | 62.8% | inactive | – | –
3 | CC[C@@H](C)[C@@H]1NC(=O)[C@H](NC(=O)N[C@@H](Cc2ccc(O)cc2)C(=O)O)CCCCNC(=O)[C@H](Cc2ccccc2)NC(=O)[C@H](C)N(C)C(=O)[C@H](CCc2ccc(O)cc2)NC1=O ({Tyr-CO}-[dK][aIle][hTyr][NMeA]F; lactam 1-C) | inactive | 11.2% | inactive | 9.6% | inactive | – | –
4 | CC[C@H](C)[C@@H]1NC(=O)[C@H](NC(=O)N[C@@H](CCCNC(=N)N)C(=O)O)CCCCNC(=O)[C@H](Cc2ccccc2)NC(=O)[C@H](CCc2ccc(O)cc2)N(C)C(=O)[C@H](CCc2ccc(O)cc2)NC1=O [OSCILLAMIDE C] | inactive | 97.3% | inactive | 98.4% | inactive | 1330 nM | 900 nM
